# A selection: hits, their analogues and other compounds. The true share with any hit is near 1.3%.
# CRFR2-BP ag: CRF-BP/CRF-R2 complex agonism; HEK293 CRF-R2/CRF-BP, calcium dye fluorescence (FLIPR); percent of saturating CRF peptide response; activation, % at 13.2 µM; 0.46% of 350,000 active; AID 588473;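 active = activation of at least 50%, plus an integration ratio under a set limit after plate pattern correction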;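 note: plate controls were neutral control wells without compound for no effect and CRF at EC100 for full effect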
# CRFR2-BP antag: CRF-BP/CRF-R2 complex antagonism. inhibition, % at 11.8 µM. HEK293 CRF-R2/CRF-BP, CRF-induced calcium fluorescence. 0.59% of 350,000 active. AID 588475;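 active = inhibition of the ligand-induced calcium signal above about 50% at the single tested concentration, limit read from the data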
# Tn7 DDE FP: inhibitors of Tn7 peptide binding to human fibrin DD(E). inhibition, % at 8.3 µM. FP displacement of FITC-Tn7 peptide from fibrin DD(E); 0% = median of compound wells per plate. P02675. 0.13% of 370,000 active;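 active = inhibition above the mean of compounds falling within the control limits plus 3 SD of them, cut at about 14% in these data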;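 note: 0% = plate median of compound wells and 100% = 10 µM Aha-Tn7 peptide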
# Target sequence (P02675 whole entry, looked up): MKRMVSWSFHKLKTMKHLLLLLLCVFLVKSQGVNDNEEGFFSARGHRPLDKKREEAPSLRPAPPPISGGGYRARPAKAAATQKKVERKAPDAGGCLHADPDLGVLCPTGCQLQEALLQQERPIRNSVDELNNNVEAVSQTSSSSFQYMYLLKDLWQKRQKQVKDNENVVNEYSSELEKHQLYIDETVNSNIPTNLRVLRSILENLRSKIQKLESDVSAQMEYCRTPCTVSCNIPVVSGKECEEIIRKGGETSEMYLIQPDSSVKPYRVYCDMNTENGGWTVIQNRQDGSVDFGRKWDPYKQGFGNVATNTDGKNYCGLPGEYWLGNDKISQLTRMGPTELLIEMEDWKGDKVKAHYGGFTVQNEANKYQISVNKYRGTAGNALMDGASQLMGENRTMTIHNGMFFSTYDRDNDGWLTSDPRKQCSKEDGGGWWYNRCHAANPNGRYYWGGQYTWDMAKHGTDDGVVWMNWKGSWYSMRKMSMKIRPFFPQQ
#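 assay system = human clot-derived fibrin DD(E) complex | quantity = Fibrin-DD(E) at 2 µM final | timing = 10 min preincubation, 3 h with tracer, room temperature | signal = fluorescence polarization | measure = percent inhibition | benchmarks = high control wells with 10 µM unlabelled Aha-Tn7 peptide (full inhibition) | replicates = singlicate testing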
# Tn6 DDE FP: disrupts Tn6 cyclic peptide binding to fibrin D-Dimer-E complex; 0.21% of 370,000 active; inhibition, % at 8.3 µM; P02675; Fibrin DD(E) TRITC-Tn6 fluorescence polarization displacement; AID 720509;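 active = inhibition above a per-campaign cutoff: mean of compounds within control limits plus 3 SD, cut at about 15% in these data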;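 note: 0% = median of all compound wells on the plate and 100% = blocking peptide control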
# Tn6 DDE ctr: counter-screen hit for Tn6 peptide-fibrin DD(E) binding disruption; shares compounds with Tn6 DDE FP; TRITC-Tn6 fluorescence polarization displacement; 0% = median of compound wells, not DMSO; inhibition, % at 8.3 µM; 2% of 680 active; AID 720621;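 active = inhibition above the mean of test compounds lying between the control limits plus 3 SD of those, cut at about 14% in these data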;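 note: 0% = median of compound wells and 100% = wells with Aha-Tn7 blocking peptide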
# DDE Tn6 confirm: DD(E)-Tn6 binding inhibition, FP confirmation; AID 720631; shares compounds with Tn6 DDE FP; inhibition, % at 8.3 µM; FP displacement of TRITC-Tn6 peptide from DD(E); 0% = per-plate median of test wells; 10% of 680 active;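 active = inhibition above the mean of compounds lying within the control limits plus 3 SD, cut at about 16% in these data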;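 note: 100% = high control wells holding a competing inhibitor peptide at 10 µM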
# An asterisk follows results filed as active; . = no result shown; + = active, no number.
SMILES,CRFR2-BP ag,CRFR2-BP antag,Tn7 DDE FP,Tn6 DDE FP,Tn6 DDE ctr,DDE Tn6 confirm
COC(=O)[C@]12C=CCN1[C@@H](c1ccc(Cl)cc1)c1c(c3ccccc3n1S(=O)(=O)c1ccc(C)cc1)C2,.,.,-7,28*,2,3
CCNc1ccccc1CP(=O)(c1ccccc1)c1ccccc1O (stereo not given),4,-2,10,21*,4,-9
COc1cccc(NC(=O)CN2C(=O)NC3(CCCCCC3)C2=O)c1,3,-10,5,15*,5,-1
Cc1cc2ccccc2n1CCNC(=O)c1ccc(Br)o1,1,6,-4,17*,-3,12
CC(=O)OCc1cc(-c2nn(C)c(=O)c3ccccc23)ccc1C,0,9,-14,-2,.,.
CC(=O)Nc1ccc(/C=C/c2ccc3cccc([N+](=O)[O-])c3n2)cc1,-3,-6,8,18*,6,7
COc1cccc(OC)c1C(=O)NC(=S)Nc1cc(-c2nc3ccccc3[nH]2)ccc1Cl,0,2,3,55*,1,13
CCOC(=O)N(C)[C@H]1C[C@H]2c3[nH]c4c(-c5ccc6c(c5)OCO6)cccc4c3CCN2C(=O)[C@H]1[C@H](C)O,.,.,-3,0,.,.
N=c1c[n+](N2CCOCC2)[n-]o1,-1,21,1,19*,-8,-19
CCCCCCSc1cccc(-c2nc3ccc(C)cn3c2NCc2ccccc2)c1,1,6,4,16*,10,6
Cc1[nH]nc2c1C(c1ccc(Br)cc1)N(c1ccccc1)C2=O (stereo not given),.,.,0,-2,.,.
S=C(Nc1cccc(Br)c1)OC1CCC12CCC(c1ccccc1)CC2 (stereo not given),.,.,-3,1,.,.
Cc1ccc(OCCOc2c(Cl)cc(Cl)cc2Cl)c([N+](=O)[O-])n1,.,.,-1,-4,.,.
COc1ccc(-c2cc(-c3nnc(SCC(=O)Nc4ccc(-c5nc6ccc(C)cc6s5)cc4)n3N)[nH]n2)cc1,.,.,-3,0,.,.
C[C@H](O)[C@@H]1CN2CCc3c([nH]c4ccccc34)[C@@H]2C[C@@H]1N(C)CC1CCCCC1,.,.,-2,5,.,.
COc1ccc(CN2C/C(=C/C3=CCCCC3)N(C(=O)OCc3ccccc3)C2=N)c(OC)c1,.,.,-8,-1,.,.
Cc1cc(N2CCCC2)nc(-c2ccccc2O)n1,-1,25,4,2,.,.
Cc1nn(-c2ccccc2)c2c1C(c1ccc([N+](=O)[O-])cc1)C(C#N)=C(N)O2 (stereo not given),-1,8,4,16*,0,-2
COc1cc(OC)c(C2C(C(=O)N3CCOCC3)=C(C)NC3=C2C(=O)CC(C)(C)C3)cc1OC (stereo not given),0,-10,-2,17*,0,-6
CCOC(=O)[C@@]12CCCC=C1N(CCc1ccc(Cl)cc1)C(=O)[C@H]2CC(=O)NCCCCc1ccccc1,.,.,1,-6,.,.
COc1cccc(C(=O)NCc2ccc3c(c2)cc(C)n3C)c1,11,1,1,22*,-3,-6
COc1ccc(/C=C\C(=O)NCc2ccc3c(c2)cc(C)n3C)cc1OC,8,-16,-1,30*,1,5
CC(C)(C)C(=O)Nc1ccc(S(=O)(=O)N2CCC(c3nc4ccccc4[nH]3)CC2)cc1,4,8,-1,18*,-1,-2
COc1cc([N+](=O)[O-])cc(/C=C2/SC(=S)N(Cc3ccccc3)C2=O)c1O,40,-2,1,56*,0,34*
COc1cccc(OCC(=O)Nc2ccccc2NC(C)=O)c1,-2,23,-7,17*,-1,-2
SMILES,CRFR2-BP ag,CRFR2-BP antag,Tn7 DDE FP,Tn6 DDE FP,Tn6 DDE ctr,DDE Tn6 confirm
COc1cc([N+](=O)[O-])ccc1-c1ccc(/C=N/NC(N)=O)o1,23,-53,-3,-2,.,.
CCN1CCc2c(sc(NC(=O)c3ccc(C(=O)c4ccccc4)cc3)c2C(N)=O)C1,10,-15,4,-7,.,.
CNS(=O)(=O)/C=C/c1ccccc1CCNC(=O)OC(C)(C)C,.,.,-8,-1,.,.
Cc1ccnc(N2CCCC(C(=O)Nc3nnc(C)s3)C2)n1 (stereo not given),1,-24,5,6,.,.
COC(=O)[C@]12C[C@H](CC(=O)N3CCC(c4ccccc4)CC3)C(=O)N(Cc3cccc4ccccc34)C1=C[C@H](C1CCCC1)O[C@@H]2C,.,.,1,-7,.,.
CN1C(=O)[C@@](O)(c2cccn2C)c2cc(Cl)ccc21,.,.,3,3,.,.
COc1ccc2c(c1)[C@@H](NC(=O)c1ccncc1)[C@@H]1Cc3ccccc3[C@H]21,.,.,-2,0,.,.
COc1ccc(CCC(=O)Nc2nc3c(s2)CN(C)CC3)cc1OC,1,-5,1,83*,0,-3
C[C@H]1[C@@H](OC(=O)Nc2ccc(Cl)cc2)CC[C@@]23CCCN2C(=O)CCC[C@@H]13,.,.,9,4,.,.
O=C(NCCCc1ccccc1)[C@H](Cc1c[nH]c2ccccc12)NC1(C(=O)NCCc2c[nH]c3ccccc23)CCC1,.,.,-4,5,.,.
CCN(CC)c1ccc2cc(C=O)c(=O)oc2c1,309,-230,-63,4,.,.
CN(C)c1ccc(C=C2C(=O)OC(C)(C(C)(C)C)OC2=O)cc1 (stereo not given),4,48,-5,1,.,.
CN(C)c1ccc(/C=C/C=C2/SC(=S)N(c3ccccc3)C2=O)cc1,0,-20,-2,31*,7,59*
COc1ccccc1Oc1ccc(S(=O)(=O)NCc2ccccn2)cc1,0,4,-1,15*,4,6
COc1ccc(C(=O)NCc2ccc3c(c2)cc(C)n3C)cc1OC,1,4,4,37*,1,1
Nc1[nH]c(C(=O)c2ccccc2)c(-c2cccc(C(F)(F)F)c2)c1C(=O)NCCc1c[nH]c2ccccc12,.,.,4,-11,.,.
O=C(NC(=S)N1CCN(c2ccc(O)cc2)CC1)c1cccs1,-1,-2,-4,1,.,.
CC1CC(C)CN(C(=O)Cc2c(C(=O)O)[nH]c3ccc(Cl)cc23)C1 (stereo not given),1,2,1,-6,.,.
CC1N(C)c2cc(NC(=O)c3ccco3)ccc2C1(C)C (stereo not given),12,-8,-20,+,2,5
Cc1ccc(NC(=O)CCc2nnc3ccc(N4CCC5(CC4)OCCO5)nn23)nc1,0,-13,0,3,.,.
N#C/C(=C/c1ccc(N2CCCCCC2)o1)c1cccc(F)c1,2,9,-4,5,.,.
CC(C)c1nc2ccccc2n1CC(O)COC1CCCCC1 (stereo not given),-4,18,-1,5,.,.
C=CCN(C)C(C#Cc1ccccc1)Cc1ccccc1 (stereo not given),.,.,2,4,.,.

# Screening results deposited in PubChem BioAssay by several laboratories.
